# Non-standard residues stand in square brackets, D forms with d. Residues, ends and D or L forms follow the SMILES beside them. *: point of attachment. Cha = N[C@@H](CC1CCCCC1)C(=O)O; Decanoyl = CCCCCCCCCC(=O)*; Heptanoyl = CCCCCCC(=O)*; Octanoyl = CCCCCCCC(=O)*; Dab = NCC[C@H](N)C(=O)O; Hexanoyl = CCCCCC(=O)*
# Experiments:
# [1] = tested on: Acinetobacter baumannii ATCC 19606; assay: Sensitization to antibiotics, checkerboard MIC; assay type: cell-based; settings: for Sensitization factor, rifampicin, Acinetobacter baumannii ATCC 19606: ratio of the MIC in the absence of paenipeptins to that in the presence of 4 μg/mL
# [2] = tested on: Klebsiella pneumoniae ATCC 13883; assay: Sensitization to antibiotics, checkerboard MIC; assay type: cell-based; settings: for Sensitization factor, rifampicin, Klebsiella pneumoniae ATCC 13883: ratio of the MIC in the absence of paenipeptins to that in the presence of 4 μg/mL; for Sensitization factor, clarithromycin, Klebsiella pneumoniae ATCC 13883: MIC without / with 4 μg/mL paenipeptin
# P. aeruginosa ATCC 27853 [3] = tested on: P. aeruginosa ATCC 27853
# [4] = tested on: methicillin-resistant S. aureus ATCC 43300
# [5] = tested on: methicillin-resistant S. aureus strain LAC; assay: Catheter-associated biofilm in vitro; assay type: cell-based, Staphylococcus aureus; settings: for reduction of viable biofilm-associated S. aureus cells: established catheter biofilm, n=6 catheters
# P. aeruginosa ATCC 27853 [6] = assay: Time-kill assay; assay type: cell-based, Pseudomonas aeruginosa
# In short: (§1)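 Time-kill is run with test compound at 8, 16 and 32 μg/mL. Surviving cells are counted by plating on TSA at 0, 2, 4, 6 and 24 h. Three independent experiments are run, one replicate each. Results are given as mean ± standard deviation, and final-timepoint counts are compared by ANOVA with Tukey HSD.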
# P. aeruginosa ATCC 27853 [7] = assay: Potassium ion release assay, PBFI probe; assay type: cell-based, Pseudomonas aeruginosa; settings: PBFI fluorescence; tested 8–64 μg/mL
# S. aureus ATCC 29213 [8] = assay: Potassium ion release assay, PBFI probe; assay type: cell-based, Staphylococcus aureus; settings: PBFI fluorescence; tested 8–64 μg/mL
# P. aeruginosa ATCC 27853 [9] = assay: Impact of purified lipopolysaccharide; assay type: cell-based, Pseudomonas aeruginosa; settings: LPS from E. coli O111:B4 at 100 μg/ml; analogue 17 at 16 μg/mL; 37°C, 60 min
# In short: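 Cells are diluted in TSB to about 10^6 CFU/mL. E. coli O111:B4 LPS (final 10, 25, 50 or 100 μg/mL) is added, then test compound at final 16 μg/mL. Incubation is 60 min at 37 °C with shaking at 200 rpm. Survivors are counted on TSA. Three independent experiments are run, one replicate each. Counts are analysed by ANOVA and Tukey HSD.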
# [10] = tested on: Escherichia coli ATCC 25922; assay: MIC in 95% human serum; assay type: cell-based; settings: against both E. coli and S. aureus; 95% human serum versus TSB
# S. aureus ATCC 29213 [11] = assay: Time-kill assay; assay type: cell-based, Staphylococcus aureus; settings: for reduction of viable S. aureus cells: after 4 h
# In short: as §1
# P. aeruginosa ATCC 27853 [12] = assay: Catheter-associated biofilm in vitro; assay type: cell-based, Pseudomonas aeruginosa; settings: 40× MIC (40 μg/ml), 72 h exposure, n=6
# S. aureus ATCC 29213 [13] = assay: Cytoplasmic membrane integrity assay, DiSC3; assay type: cell-based, Staphylococcus aureus; settings: increase of DiSC3(5) fluorescence; tested 8–64 μg/mL
# P. aeruginosa ATCC 27853 [14] = assay: Cytoplasmic membrane integrity assay, DiSC3; assay type: cell-based, Pseudomonas aeruginosa; settings: increase of DiSC3(5) fluorescence; tested 8–64 μg/mL; buffer with 0.2 mM EDTA
# [15] = cited from earlier work
# Gram-negative bacteria = settings: cited from earlier work
# E. coli UAMS-ECPR1 = assay: MIC, polymyxin-resistant strain; assay type: cell-based, Escherichia coli; settings: polymyxin-resistant derivative of E. coli ATCC 25922
# K. pneumoniae UAMS-KPPR1 = assay: MIC, polymyxin-resistant strain; assay type: cell-based, Klebsiella pneumoniae; settings: polymyxin-resistant derivative of K. pneumoniae ATCC 13883
# E. coli UAMS-ECPR2 = assay type: cell-based, Escherichia coli; settings: polymyxin-resistant derivative of E. coli ATCC 25922
# K. pneumoniae UAMS-KPPR3 = assay: MIC, polymyxin-resistant strain; assay type: cell-based, Klebsiella pneumoniae; settings: polymyxin-resistant derivative of K. pneumoniae ATCC 13883
# [16] = tested on: Klebsiella pneumoniae AR 0109; assay: MIC, polymyxin-resistant strain; assay type: cell-based; settings: FDA-CDC Antibiotic-Resistance Bank
# [17] = MIC without / with 4 μg/mL paenipeptin
compound,measurement,setting,value
CCCCCC(=O)N[C@@H](CCN)C(=O)N[C@H](C(=O)N[C@@H](CCN)C(=O)N[C@H](Cc1ccccc1)C(=O)N[C@@H](CC(C)C)C(=O)N[C@@H](CCN)C(=O)N[C@@H](C(=O)N[C@@H](CC(C)C)C(=O)N[C@@H](CO)C(N)=O)C(C)C)[C@@H](C)CC [Analogue 1] (Hexanoyl-[Dab]I[Dab][dF]L[Dab][dV]LS-NH2),"Sensitization factor, rifampicin, Acinetobacter baumannii ATCC 19606",[1],"4,096–8,192"
same,"Sensitization factor, rifampicin, Klebsiella pneumoniae ATCC 13883",[2],"8,192"
CCCCCCC(=O)N[C@@H](CCN)C(=O)N[C@H](C(=O)N[C@@H](CCN)C(=O)N[C@H](Cc1ccccc1)C(=O)N[C@@H](CC(C)C)C(=O)N[C@@H](CCN)C(=O)N[C@@H](C(=O)N[C@@H](CC(C)C)C(=O)N[C@@H](CO)C(N)=O)C(C)C)C(C)C [Analogue 2] (Heptanoyl-[Dab]V[Dab][dF]L[Dab][dV]LS-NH2),"Sensitization factor, rifampicin, Acinetobacter baumannii ATCC 19606",[1],256–512
same,"Sensitization factor, rifampicin, Klebsiella pneumoniae ATCC 13883",[2],"4,096"
CCCCCCCC(=O)N[C@@H](CCN)C(=O)N[C@H](C(=O)N[C@@H](CCN)C(=O)N[C@H](Cc1ccccc1)C(=O)N[C@@H](CC(C)C)C(=O)N[C@@H](CCN)C(=O)N[C@@H](C(=O)N[C@@H](CC(C)C)C(=O)N[C@@H](CCN)C(N)=O)C(C)C)[C@@H](C)CC [Analogue 9] (Octanoyl-[Dab]I[Dab][dF]L[Dab][dV]L[Dab]-NH2),"Sensitization factor, clarithromycin, Acinetobacter baumannii ATCC 19606",[1]; [17],"4,096–8,192"
same,"Sensitization factor, erythromycin, Acinetobacter baumannii ATCC 19606",[1]; [17],128–256
same,"Sensitization factor, vancomycin, Acinetobacter baumannii ATCC 19606",[1]; [17],64–128
same,"Sensitization factor, rifampicin, Acinetobacter baumannii ATCC 19606",[1],"8,192"
same,"Sensitization factor, clarithromycin, Klebsiella pneumoniae ATCC 13883",[2],"2,048"
same,"Sensitization factor, rifampicin, Klebsiella pneumoniae ATCC 13883",[2],"≥8,192"
CCCCCCCC(=O)N[C@@H](CCN)C(=O)N[C@@H](CCN)C(=O)N[C@@H](CCN)C(=O)N[C@H](Cc1ccccc1)C(=O)N[C@@H](CC(C)C)C(=O)N[C@@H](CCN)C(=O)N[C@@H](C(=O)N[C@@H](CC(C)C)C(=O)N[C@@H](CCN)C(N)=O)C(C)C [Analogue 10] (Octanoyl-[Dab][Dab][Dab][dF]L[Dab][dV]L[Dab]-NH2),"MIC, A. baumannii ATCC 19606",A. baumannii ATCC 19606,>32 µg/mL
same,"Sensitization factor, rifampicin, Acinetobacter baumannii ATCC 19606",[1],256–512
same,"MIC, P. aeruginosa ATCC 27853",P. aeruginosa ATCC 27853 [3],16 to 32 µg/mL
same,"MIC, S. aureus ATCC 43300",[4],>32 µg/mL
CCCCCCCCCC(=O)N[C@@H](CCN)C(=O)N[C@H](C(=O)N[C@@H](CCN)C(=O)N[C@H](Cc1ccccc1)C(=O)N[C@@H](CC(C)C)C(=O)N[C@@H](CCN)C(=O)N[C@@H](C(=O)N[C@@H](CC(C)C)C(=O)N[C@@H](CO)C(N)=O)C(C)C)[C@@H](C)CC [Analogue 12] (Decanoyl-[Dab]I[Dab][dF]L[Dab][dV]LS-NH2),activity in the context of an established catheter-associated biofilm,[5]; data not shown,no activity
CCCCCCCCCC(=O)N[C@@H](CCN)C(=O)N[C@H](C(=O)N[C@H](C(=O)N[C@H](CC(C)C)C(=O)N[C@@H](CC(C)C)C(=O)N[C@@H](CCN)C(=O)N[C@@H](C(=O)N[C@@H](CC(C)C)C(=O)N[C@@H](CO)C(N)=O)C(C)C)[C@@H](C)O)[C@@H](C)CC [Analogue 13] (Decanoyl-[Dab]IT[dL]L[Dab][dV]LS-NH2),"MIC, A. baumannii ATCC 19606",A. baumannii ATCC 19606,>32 µg/mL
same,"synergism with rifampicin, in words",[1]; against Acinetobacter and Klebsiella,did not show synergism
same,"MIC, S. aureus ATCC 43300",[4],>32 µg/mL
CC[C@H](C)[C@H](NC(=O)[C@H](CCN)NC(=O)[C@@H](N)CC1CCCCC1)C(=O)N[C@@H](CCN)C(=O)N[C@H](Cc1ccccc1)C(=O)N[C@@H](CC(C)C)C(=O)N[C@@H](CCN)C(=O)N[C@@H](C(=O)N[C@@H](CC(C)C)C(=O)N[C@@H](CO)C(N)=O)C(C)C [Analogue 16] (H-[Cha][Dab]I[Dab][dF]L[Dab][dV]LS-NH2),"Sensitization factor, ampicillin, Acinetobacter baumannii ATCC 19606",[1]; [17],2–4
same,"Sensitization factor, clarithromycin, Acinetobacter baumannii ATCC 19606",[1]; [17],"2,048"
same,"Sensitization factor, vancomycin, Acinetobacter baumannii ATCC 19606",[1]; [17],32–64
same,"Sensitization factor, rifampicin, Acinetobacter baumannii ATCC 19606",[1],"4,096"
same,"Sensitization factor, clarithromycin, Klebsiella pneumoniae ATCC 13883",[2],"2,048–4,096"
same,"Sensitization factor, rifampicin, Klebsiella pneumoniae ATCC 13883",[2],"≥8,192"
CC(C)C[C@H](NC(=O)[C@@H](Cc1ccccc1)NC(=O)[C@H](CCN)NC(=O)[C@H](Cc1ccccc1)NC(=O)[C@H](CCN)NC(=O)[C@@H](N)CC1CCCCC1)C(=O)N[C@@H](CCN)C(=O)N[C@H](CC(C)C)C(=O)N[C@@H](Cc1ccccc1)C(=O)N[C@@H](CO)C(N)=O [Analogue 17] (H-[Cha][Dab]F[Dab][dF]L[Dab][dL]FS-NH2),reduction of viable P. aeruginosa cells,"P. aeruginosa ATCC 27853 [6]; 8 μg/ml, 2 h",2.2 log
same,viable P. aeruginosa cells at 24 h,"P. aeruginosa ATCC 27853 [6]; 8 μg/ml, 24 h",significant bacterial regrowth
same,reduction of viable P. aeruginosa cells,"P. aeruginosa ATCC 27853 [6]; 16 μg/ml, within 2 h",3.7 logs
same,viable P. aeruginosa cells after 24 h exposure,"P. aeruginosa ATCC 27853 [6]; 32 μg/ml or 16 μg/ml, 24 h",no viable cells were detected
same,reduction of viable P. aeruginosa cells,"P. aeruginosa ATCC 27853 [6]; 32 μg/ml, within 2 h",5.1 logs
same,concentration that significantly released intracellular potassium ions,P. aeruginosa ATCC 27853 [7],32 to 64 µg/mL
same,concentration that significantly released intracellular potassium ions,S. aureus ATCC 29213 [8],32 to 64 µg/mL
same,impact of purified LPS on bactericidal activity,P. aeruginosa ATCC 27853 [9],neutralized the bactericidal activity
same,increase in MIC in the presence of human serum,[10],8 to 16 fold
same,reduction in activity in the presence of human serum,[10],88–94%
same,viable S. aureus cells on exposure,S. aureus ATCC 29213 [11]; 8 μg/ml,Regrowth
same,reduction of viable S. aureus cells,S. aureus ATCC 29213 [11]; 16 μg/ml,3.1 logs
same,reduction of viable S. aureus cells,S. aureus ATCC 29213 [11]; 32 μg/ml,5.4 logs
same,reduction in the number of viable P. aeruginosa cells in an established biofilm,P. aeruginosa ATCC 27853 [12],2.6 log
same,reduction of viable biofilm-associated S. aureus cells,"[5]; 40 μg/mL (5 × MIC), 72 h exposure",3 log
same,reduction of viable biofilm-associated S. aureus cells,"[5]; 160 μg/mL (20 × MIC), 72 h exposure",5 log
same,catheters completely cleared of viable bacteria,"[5]; 20 times the MIC of each antibiotic, six catheters, 72 h exposure",50%
same,concentration that depolarized the membrane potential,S. aureus ATCC 29213 [13],≥ 16 µg/mL
same,concentration that depolarized the membrane potential,P. aeruginosa ATCC 27853 [14],≥ 16 µg/mL
CCCCCCCCCC(=O)N[C@@H](Cc1c[nH]c2ccccc12)C(=O)N[C@H](CC(N)=O)C(=O)N[C@@H](CC(=O)O)C(=O)N[C@@H]1C(=O)NCC(=O)N[C@@H](CCCN)C(=O)N[C@@H](CC(=O)O)C(=O)N[C@H](C)C(=O)N[C@@H](CC(=O)O)C(=O)NCC(=O)N[C@H](CO)C(=O)N[C@@H]([C@H](C)CC(=O)O)C(=O)N[C@@H](CC(=O)c2ccccc2N)C(=O)O[C@@H]1C [daptomycin],bound to plasma proteins,[15],94%
"CO[C@H]1/C=C/O[C@@]2(C)Oc3c(C)c(O)c4c(O)c(c(/C=N/N5CCN(C)CC5)c(O)c4c3C2=O)NC(=O)/C(C)=C\C=C\[C@H](C)[C@H](O)[C@@H](C)[C@@H](O)[C@@H](C)[C@H](OC(C)=O)[C@@H]1C [rifampicin, reference compound]",MIC,"[1]; Acinetobacter baumannii, ATCC19606, read-out: MIC of rifampicin alone, in μM",19.4 µM
same,MIC of rifampicin against Gram-negative bacteria without C10X,Gram-negative bacteria,8 to 32 µg/mL
Polymyxin B,"MIC, E. coli UAMS-ECPR1",E. coli UAMS-ECPR1,32 µg/mL
same,"MIC, K. pneumoniae UAMS-KPPR1",K. pneumoniae UAMS-KPPR1,>32 µg/mL
same,"MIC, E. coli UAMS-ECPR2",E. coli UAMS-ECPR2,32 µg/mL
same,"MIC, K. pneumoniae UAMS-KPPR3",K. pneumoniae UAMS-KPPR3,>32 µg/mL
same,"MIC, Klebsiella pneumoniae AR 0109",[16],16 to 32 µg/mL

# From article PMC12124638 (Journal of medicinal chemistry, 2017)
